Tests used:
[1] = target: Kappa-type opioid receptor (Rattus norvegicus, UniProt P34975); test: Displacement of [3H]U69593 from rat kappa opioid receptor expressed in CHO cells
[2] = target: Mu-type opioid receptor (Homo sapiens, UniProt P35372); test: Displacement of [3H]DAMGO from human mu opioid receptor expressed in HEK293 cells; assay type: cell-based
Procedure, shortened: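 Radioligand competition binding against [³H]DAMGO on human μ-opioid receptor in transfected HEK-293 cells; affinity derived from displacement of the tritiated ligand.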

[3] = target: Delta-type opioid receptor (Homo sapiens, UniProt P41143); test: Displacement of [3H]DADLE from human delta opioid receptor expressed in CHO cells
Sequence of Delta-type opioid receptor (P41143 whole entry): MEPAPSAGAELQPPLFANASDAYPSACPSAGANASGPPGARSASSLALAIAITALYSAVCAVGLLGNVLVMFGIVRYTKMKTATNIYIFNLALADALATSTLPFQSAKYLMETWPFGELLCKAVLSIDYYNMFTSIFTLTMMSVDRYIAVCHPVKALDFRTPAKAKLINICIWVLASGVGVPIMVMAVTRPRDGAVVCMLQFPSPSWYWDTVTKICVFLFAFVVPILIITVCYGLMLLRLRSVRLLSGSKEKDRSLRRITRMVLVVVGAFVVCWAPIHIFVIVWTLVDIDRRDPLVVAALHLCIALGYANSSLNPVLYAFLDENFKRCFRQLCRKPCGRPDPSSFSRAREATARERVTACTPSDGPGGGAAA

Sequence of Mu-type opioid receptor (P35372 whole entry): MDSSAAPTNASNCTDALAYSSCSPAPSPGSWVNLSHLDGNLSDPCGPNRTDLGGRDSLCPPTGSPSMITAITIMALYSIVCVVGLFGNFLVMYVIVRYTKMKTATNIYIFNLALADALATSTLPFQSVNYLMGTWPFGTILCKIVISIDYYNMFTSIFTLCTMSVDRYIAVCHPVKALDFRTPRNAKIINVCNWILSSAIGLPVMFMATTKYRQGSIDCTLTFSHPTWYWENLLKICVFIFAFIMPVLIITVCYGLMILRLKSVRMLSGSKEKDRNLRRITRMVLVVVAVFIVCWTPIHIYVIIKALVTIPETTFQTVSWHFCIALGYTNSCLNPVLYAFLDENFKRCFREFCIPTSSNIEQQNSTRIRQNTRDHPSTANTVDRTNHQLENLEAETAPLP
Sequence of Kappa-type opioid receptor (P34975 whole entry): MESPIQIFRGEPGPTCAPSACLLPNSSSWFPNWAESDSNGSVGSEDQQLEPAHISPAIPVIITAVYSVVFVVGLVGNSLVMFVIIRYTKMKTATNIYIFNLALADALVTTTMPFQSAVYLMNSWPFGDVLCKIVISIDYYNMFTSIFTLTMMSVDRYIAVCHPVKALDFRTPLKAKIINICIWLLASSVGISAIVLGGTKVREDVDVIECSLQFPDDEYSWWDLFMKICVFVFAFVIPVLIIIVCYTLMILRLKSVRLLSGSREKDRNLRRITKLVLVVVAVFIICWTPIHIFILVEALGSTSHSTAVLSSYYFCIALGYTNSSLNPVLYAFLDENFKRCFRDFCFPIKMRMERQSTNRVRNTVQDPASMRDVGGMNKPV

Compound	Ki [1]	Ki [2]	Ki [3]
Cc1cccc(O)c1C(=O)C1=CCCN2CCC[C@@H]12	24 µM	45 µM	94 µM
COc1cccc(C)c1C(=O)C1=CCCN2CCC[C@@H]12	20 µM	> 200 µM	> 200 µM
O=C(C1=CCCN2CCC[C@@H]12)c1ccccc1O	83 µM	49 µM	> 200 µM
Cc1cccc(O)c1C(=O)C1=CCCCN2CCC[C@@H]12		13 µM	> 200 µM
Cc1cccc(O)c1C(=O)C1=CCN2CCC[C@@H]12	35 µM	3.2 µM	> 200 µM
Cc1cccc(O)c1C(=O)C1=CCCN2CCC[C@H]12 [ELAEOCARPENINE]	12 µM	18 µM	14 µM

Source: ChEMBL document CHEMBL1154971, “Synthesis and evaluation of opioid receptor-binding affinity of elaeocarpenine and its analogs” (Bioorg Med Chem Lett, 2010)
